Data taken from article PMC12714840 (Nature Communications, 2025).

Columns and labels:
GPR99/OXGR1 K32A = GPR99/OXGR1 K32A (Homo sapiens, UniProt Q96P68, K32A); test: IP-one accumulation assay, K32A mutant; assay type: cell-based; conditions: K32A vs WT; oxoglutarate stimulation
GPR99/OXGR1 Y92A = GPR99/OXGR1 Y92A (Homo sapiens, UniProt Q96P68, Y92A); test: IP-one accumulation assay, Y92A mutant; assay type: cell-based; conditions: Y92A vs WT; oxoglutarate stimulation
GPR99 = GPR99 (Homo sapiens, UniProt Q96P68); conditions: GPR99 recognition of oxoglutarate; cited from earlier work
GPR99/OXGR1 C141A = GPR99/OXGR1 C141A (Homo sapiens, UniProt Q96P68, C141A); test: IP-one accumulation assay, C141A mutant; assay type: cell-based; conditions: C141A vs WT
GPR99/OXGR1 R148A = GPR99/OXGR1 R148A (Homo sapiens, UniProt Q96P68, R148A); test: IP-one accumulation assay, R148A mutant; assay type: cell-based; conditions: R148A vs WT
Human GPR99 (WT) = Human GPR99 (WT) (Homo sapiens, UniProt Q96P68); test: cAMP inhibition assay; assay type: cell-based
Outline: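 HeLa cells transiently expressing human GPR99 for 24 h, pretreated 12 h at 37 °C with 250 ng/mL PTX or vehicle. Cells harvested in HBSS with 5 mM HEPES, 0.1% BSA and 0.5 mM IBMX, then stimulated 30 min with varying ligand concentrations plus 2.5 μM forskolin. cAMP read by LANCE Ultra kit. Data are % of maximal response, mean ± SEM, ≥3 independent experiments; EC50 from three-parameter curve fit.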

Human GPR99 (wild-type) = Human GPR99 (wild-type) (Homo sapiens, UniProt Q96P68); test: IP-one accumulation assay, wild-type receptor; assay type: cell-based; conditions: WT
GPR99/OXGR1 = GPR99/OXGR1 (Homo sapiens, UniProt Q96P68); conditions: oxoglutarate for GPR99/OXGR1; no reference given; cited from earlier work
[1] = 250 ng/mL PTX pretreatment 12 h

Molecule | increase in EC50 (IP1 accumulation) (GPR99/OXGR1 K32A) | maximum response (Emax), IP1 accumulation (GPR99/OXGR1 K32A) | increase in EC50 (IP1 accumulation) (GPR99/OXGR1 Y92A) | maximum response (Emax), IP1 accumulation (GPR99/OXGR1 Y92A) | EC50 (GPR99) [µM] | effect of alanine substitution on oxoglutarate-induced receptor activation (IP1) (GPR99/OXGR1 C141A) | effect of alanine substitution on oxoglutarate-induced receptor activation (IP1) (GPR99/OXGR1 R148A) | cAMP reduction downstream of Gi coupling (Human GPR99 (WT); HeLa, 2.5 μM forskolin) | IP1 accumulation (PLC pathway downstream of Gq) (Human GPR99 (wild-type); HeLa) | affinity (Kd) (GPR99/OXGR1) | effect on cAMP response elicited by LTE4 (Human GPR99 (WT); [1]) | effect on LTE4-induced IP1 accumulation (Human GPR99 (wild-type); [1])
O=C(O)CCC(=O)C(=O)O [oxoglutarate, 2-oxoglutarate] | more than 100 fold | remained unchanged | more than 100 fold | remained unchanged | ~200 | little effect | little effect | failed to stimulate cAMP reduction | increased IP1 accumulation | hundreds of micromolar |  | 
pertussis toxin [PTX] |  |  |  |  |  |  |  |  |  |  | abrogated | without affecting IP1 accumulation
